Measured values published in ChEMBL document CHEMBL1134545, “Design, synthesis, DNA binding, and biological evaluation of water-soluble hybrid molecules containing two pyrazole analogues of the alkylating cyclopropylpyrroloindole (CPI) subunit of the antitumor agent CC-1065 and polypyrrole minor groove binders” (J Med Chem, 2001).
Converted amounts (≈) assume the structure as drawn.

Tests used:
E6SM [1] = assay: Antiviral activity against Vaccinia virus in E6SM cell cultures; type: functional; details: Homo sapiens
Summary of the method: (§1)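 Confluent E6SM cells, grown in MEM with 10% inactivated FCS, 2 mM L-glutamine and 0.3% NaHCO3, inoculated with 100 CCID50 per well. After 1 or 2 h, residual virus removed. Cells then incubated in MEM with 2% FCS and varying compound concentrations for 3 days. MIC is the concentration reducing virus-induced cytopathicity by 50% versus untreated control, read when control CPE complete.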

E6SM [2] = assay: Antiviral activity against herpes simplex virus-1 TK-VMW 1837 (HSV-1) in E6SM cell cultures; type: functional; details: Homo sapiens; summary of the method: as §1
E6SM [3] = assay: Antiviral activity against herpes simplex virus-1 KOS (HSV-1) in E6SM cell cultures; type: functional; details: Homo sapiens; summary of the method: as §1
E6SM [4] = assay: Minimum cytotoxic concentration required to cause a microscopically detectable alteration of normal cell morphology; type: functional; details: Homo sapiens
Summary of the method: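 E6SM cell cultures exposed to compound for the same duration as the antiviral assays. Cells examined under a microscope. MCC is the lowest concentration causing detectable alteration of normal cell morphology.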

E6SM [5] = assay: Antiviral activity against herpes simplex virus-2 G (HSV-2) in E6SM cell cultures; type: functional; details: Homo sapiens
Summary of the method: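 Confluent E6SM cells (MEM, 10% inactivated FCS) were infected with HSV-2 strain G at 100 CCID50 per well. After 1 or 2 h, residual virus was removed and the cells were incubated in MEM with 2% FCS and varying compound concentrations. MIC is the concentration reducing cytopathicity by 50%, recorded when control infected cultures reached full CPE (3 days).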

E6SM [6] = assay: Antiviral activity against […] in E6SM cell cultures; type: functional; details: Homo sapiens
Summary of the method: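 E6SM cells grown in MEM with 10% inactivated FCS, 2 mM L-glutamine and 0.3% NaHCO3, infected, then treated with varying compound concentrations. MIC is the concentration reducing virus-induced cytopathogenicity by 50%, recorded once CPE reached completion in untreated infected controls.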

E6SM [7] = assay: Antiviral activity against herpes simplex virus-1 TK-KOS ACV (HSV-1) in E6SM cell cultures; type: functional; details: Homo sapiens; summary of the method: as §1
L1210 [8] = assay: Cytotoxicity against L1210 leukemia cells; type: functional, cell-based; details: Mus musculus
Summary of the method: (§2)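 Cells seeded at 250 000-300 000 cells/mL and exposed to a range of compound concentrations. Incubation for 2-3 days at 37 °C, followed by Coulter counter cell counts. IC50 is the concentration that lowers cell number by 50%. Reported as mean ± SE from dose-response curves of at least three independent experiments.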

L1210 [9] = assay: In vitro antitumor activity against Murine leukemia (L1210) cell lines.; type: functional, cell-based; details: Mus musculus; summary of the method: as §2
MOLT-4 = assay: In vitro antitumor activity against Human T-lymphoblast (Molt/4) cell lines.; type: functional, cell-based; summary of the method: as §2
CCRF-CEM = assay: In vitro antitumor activity against Human T-lymphoblast (CEM) cell lines.; type: functional, cell-based; summary of the method: as §2
Daudi = assay: In vitro antitumor activity against Human B-lymphoblast (Daudi) cell lines.; type: functional, cell-based; summary of the method: as §2
FM3A = assay: In vitro antitumor activity against Murine mammary carcinoma (FM3A) cell lines.; type: functional, cell-based; details: Mus musculus; summary of the method: as §2

Row | SMILES | MIC (E6SM [1]) | MIC (E6SM [2]) | MIC (E6SM [3]) | MCC (E6SM [4]) | MIC (E6SM [5]) | MIC (E6SM [6]) | MIC (E6SM [7]) | IC50 (L1210 [8]) | IC50 (L1210 [9]) | IC50 (MOLT-4) | IC50 (CCRF-CEM) | IC50 (Daudi) | IC50 (FM3A)
1 | NC(=O)c1ncn([C@@H]2O[C@H](CO)[C@@H](O)[C@H]2O)n1 [RIBAVIRIN] | 16 µg/mL (≈ 65.5 µM) | 240 µg/mL (≈ 983 µM) | 240 µg/mL (≈ 983 µM) | > 400 µg/mL | 48 µg/mL (≈ 197 µM) | 48 µg/mL (≈ 197 µM) | 240 µg/mL (≈ 983 µM) |  |  |  |  |  | 
2 | Cc1nn(Cc2ccccc2)c2c1C13CC1CN(C(=O)OC(C)(C)C)C3=CC2=O (racemic) |  |  |  |  |  |  |  | 3060 nM |  |  |  |  | 
3 | Cn1cc(NC(=O)c2cc(NC(=O)c3cc(NC(=O)c4cc(C(=O)N5CC(CCl)c6c5cc(O)c5c6cnn5Cc5ccccc5)nn4C)cn3C)cn2C)cc1C(=O)NCCC(=N)N (stereo not given) |  |  |  |  |  |  |  |  | 400 nM | 310 nM | 400 nM | 100 nM | 19300 nM
4 | Cc1n[nH]c2c(O)cc3c(c12)C(CCl)CN3C(=O)c1cc(C(=O)Nc2cc(C(=O)Nc3cc(C(=O)Nc4cc(C(=O)NCCC(=N)N)n(C)c4)n(C)c3)n(C)c2)n(C)n1.Cl (stereo not given) | 0.019 µg/mL | > 0.16 µg/mL | > 0.16 µg/mL | 0.8 µg/mL | 0.16 µg/mL | > 0.16 µg/mL | > 0.16 µg/mL |  | 7.4 nM | 17 nM | 71 nM | 8.8 nM | 31 nM
5 | O=c1[nH]c(=O)n([C@H]2C[C@H](O)[C@@H](CO)O2)cc1/C=C/Br [BRIVUDINE] | 0.077 µg/mL (≈ 0.231 µM) | 0.128 µg/mL (≈ 0.384 µM) | 0.015 µg/mL (≈ 0.045 µM) | > 400 µg/mL | 240 µg/mL (≈ 720 µM) | > 400 µg/mL | 240 µg/mL (≈ 720 µM) |  |  |  |  |  | 
6 | Cc1n[nH]c2c(O)cc3c(c12)C(CCl)CN3C(=O)OC(C)(C)C (stereo not given) |  | > 1.6 µg/mL | > 1.6 µg/mL | 8 µg/mL | > 1.6 µg/mL | > 1.6 µg/mL | > 1.6 µg/mL |  | 520 nM | 1740 nM | 1260 nM | 680 nM | 1400 nM
7 | CC(C)(C)OC(=O)N1CC(CCl)c2c1cc(O)c1c2cnn1Cc1ccccc1 (stereo not given) |  |  |  |  |  |  |  |  | 2710 nM | 8550 nM | 6720 nM | 7520 nM | 18300 nM
8 | Cc1n[nH]c2c(O)cc3c(c12)C(CCl)CN3C(=O)c1cc(C(=O)Nc2cc(C(=O)NCCC(=N)N)n(C)c2)n(C)n1 (stereo not given) |  |  |  |  |  |  |  |  | 58 nM | 340 nM | 230 nM | 150 nM | 1600 nM
9 | Nc1nc2c(ncn2COCCO)c(=O)[nH]1 [ACYCLOVIR] |  | 0.384 µg/mL (≈ 1.71 µM) | 0.077 µg/mL (≈ 0.342 µM) | > 400 µg/mL | 0.077 µg/mL (≈ 0.342 µM) | > 400 µg/mL | 48 µg/mL (≈ 213 µM) |  |  |  |  |  | 
10 | Cc1n[nH]c2c(O)cc3c(c12)C(CCl)CN3C(=O)c1cc(C(=O)Nc2cc(C(=O)Nc3cc(C(=O)NCCC(=N)N)n(C)c3)n(C)c2)n(C)n1 (stereo not given) |  |  |  |  |  |  |  |  | 19 nM | 45 nM | 39 nM | 22 nM | 190 nM
11 | Nc1nc2c(ncn2COC(CO)CO)c(=O)[nH]1 [GANCICLOVIR] |  | 0.019 µg/mL (≈ 0.0744 µM) | 0.004 µg/mL (≈ 0.0157 µM) | > 100 µg/mL | 0.004 µg/mL (≈ 0.0157 µM) | > 100 µg/mL | 1.92 µg/mL (≈ 7.52 µM) |  |  |  |  |  | 
12 | Cn1cc(NC(=O)c2cc(C(=O)N3CC(CCl)c4c3cc(O)c3c4cnn3Cc3ccccc3)nn2C)cc1C(=O)NCCC(=N)N (stereo not given) |  |  |  |  |  |  |  |  | 240 nM | 130 nM | 70 nM | 11 nM | 4000 nM
13 | Cn1cc(NC(=O)c2cc(NC(=O)c3cc(C(=O)N4CC(CCl)c5c4cc(O)c4c5cnn4Cc4ccccc4)nn3C)cn2C)cc1C(=O)NCCC(=N)N (stereo not given) |  |  |  |  |  |  |  |  | 600 nM | 160 nM | 210 nM | 38 nM | 5600 nM
